# Compound activity as filed in PubChem.
# Cl transport mod: KCC2 cotransporter modulators, thallium flux, primary screen, cell-based, HEK293 KCC2, FluoZin-2 fluorescence, MLSMR; Solute carrier family 12 member 5 (Homo sapiens), Q9H2X9; KCC2 cells, thallium flux FluoZin-2 fluorescence; B-score of Tl+ flux slope (higher = more flux/activation; lower = inhibition) at 10 µM; 190,000 compounds, 2.2% hits;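 active = thallium flux slope and its plate-corrected score both differing from the plate sample mean at a set confidence after two filtering rounds, in either direction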;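 also: slope of fluorescence scaled to starting intensity during 10 to 20 s after thallium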
# Target sequence (Q9H2X9 whole entry, looked up): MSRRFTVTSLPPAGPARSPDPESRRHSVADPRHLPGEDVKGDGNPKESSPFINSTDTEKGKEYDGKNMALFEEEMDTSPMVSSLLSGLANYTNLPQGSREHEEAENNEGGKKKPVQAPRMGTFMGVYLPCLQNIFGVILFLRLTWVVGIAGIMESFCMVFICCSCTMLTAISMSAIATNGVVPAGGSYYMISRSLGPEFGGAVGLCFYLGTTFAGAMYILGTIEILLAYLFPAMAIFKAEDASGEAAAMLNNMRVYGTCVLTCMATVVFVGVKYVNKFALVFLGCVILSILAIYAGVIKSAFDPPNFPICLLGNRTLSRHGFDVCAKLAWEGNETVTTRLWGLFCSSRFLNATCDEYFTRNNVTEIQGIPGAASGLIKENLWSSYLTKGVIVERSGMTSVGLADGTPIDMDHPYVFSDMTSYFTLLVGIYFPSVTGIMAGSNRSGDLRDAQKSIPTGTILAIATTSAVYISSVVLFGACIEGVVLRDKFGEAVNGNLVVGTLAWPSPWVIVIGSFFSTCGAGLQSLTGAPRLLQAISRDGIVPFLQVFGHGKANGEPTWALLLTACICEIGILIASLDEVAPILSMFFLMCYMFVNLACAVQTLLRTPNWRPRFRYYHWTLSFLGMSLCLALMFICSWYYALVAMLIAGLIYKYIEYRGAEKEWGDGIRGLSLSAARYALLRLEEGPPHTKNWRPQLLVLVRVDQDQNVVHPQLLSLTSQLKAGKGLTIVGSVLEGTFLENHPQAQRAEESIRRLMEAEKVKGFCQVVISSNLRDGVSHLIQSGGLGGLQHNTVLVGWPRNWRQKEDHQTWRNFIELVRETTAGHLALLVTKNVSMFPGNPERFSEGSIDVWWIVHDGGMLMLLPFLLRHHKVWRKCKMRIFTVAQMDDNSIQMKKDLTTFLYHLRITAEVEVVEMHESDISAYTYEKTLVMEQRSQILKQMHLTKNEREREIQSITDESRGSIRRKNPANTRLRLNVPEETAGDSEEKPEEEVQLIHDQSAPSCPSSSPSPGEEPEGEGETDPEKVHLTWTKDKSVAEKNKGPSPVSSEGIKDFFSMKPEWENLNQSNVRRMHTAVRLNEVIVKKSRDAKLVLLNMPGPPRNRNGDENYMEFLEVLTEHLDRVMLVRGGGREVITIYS
# WT yeast gro inh: growth inhibition of WT strain, primary screen, mitochondrial fusion inhibitor project, WT and mutant strains, chemical genetic; mitochondrial fusion phenotypic screen; inhibition, % at 10 µM; 190,000 compounds, 2.1% hits; AID 1362, 2008; in the data active = inhibition above about 58%; tested in S. cerevisiae
# MT stabilizer: microtubule stabilizers in HeLa cells, primary screen, imaging, high-content imaging. HeLa tubulin immunostaining HCS, 24 h; share of cells brighter than vehicle mean+2SD. 200,000 compounds, 0.83% hits. % tubulin-high responders, % at 10 µM;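 active = plate Z-score above 3 for both tubulin-high and condensed-nucleus cell shares, with cell loss under 80%, at 10 µM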;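 also: anti alpha tubulin signal scored within the nucleus-defined area of each cell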
# bCat nuc transl: modulators of beta-catenin nuclear translocation, primary screen, imaging, HeLa cells, immunofluorescence, high-content. nuclear translocation activity, % at 5 µM. 190,000 compounds, 0.3% hits. AID 1665, 2009;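 active = nuclear translocation activity above 50% at 5 µM, with a well cell count of 50 or more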;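 also: per-cell ratio of nuclear to cytoplasmic median beta-catenin stain intensity; plate controls were DMSO negative control for no effect and GSK-3 inhibitor IX positive control for full effect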
#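 Test system: human HeLa cells, endogenous beta-catenin. Times: 24 h compound exposure, 37°C. Measured by: beta-catenin immunofluorescence imaging with DAPI.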
# Pf gametocyte: late stage P. falciparum gametocyte viability inhibitors, primary screen, ATP luminescence, HTS; P. falciparum stage V gametocytes, 24 h; inhibition, % at 10.9 µM; 150,000 compounds, 0.065% hits;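 active = inhibition above the mean plus 3 SD of compounds within the control limits, set per campaign, cut at about 38% in these data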;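 also: 0% = DMSO wells and 100% = medium only without gametocytes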
# * hit, by the source's call; · = no result shown. Sampled rows, rich in hits. Any-hit rate of the full collection: about 4%.
SMILES,Cl transport mod,WT yeast gro inh,MT stabilizer,bCat nuc transl,Pf gametocyte
COc1ccc(/C=C2\CCC/C(=C\C=N\N(C)C)C2=O)cc1,-0.643,10.7,20.3*,-2.3,-5.0
O=C(CSc1nnnn1-c1ccc2c(c1)OCO2)NCc1cccs1,-0.679,-9.8,2.9,2.4,-19.0
O=C(CSc1nccc(=O)[nH]1)NN(c1ccccc1)c1ccccc1,0.111,-7.3,1.7,-3.1,-2.0
COCC(C)NC(=O)c1cc(-c2cccc(OC)c2)on1 (stereo unspecified),·,96.8*,2.5,-3.2,·
CC(C)(C)NC(=O)CSc1nc2cccnc2n1C1CCCCC1,·,·,·,·,-23.5
CCC(=O)NC(NC(=S)Nc1ccc(S(N)(=O)=O)cc1)C(Cl)(Cl)Cl (stereo unspecified),0.212,-7.2,4.6,-0.3,-5.8
O=C1NCCc2cc3c(cc21)OCO3,1.07,-23.5,3.5,·,·
O=C(COc1ccc(Cl)cc1)NCCSCc1cccc(Cl)c1,0.106,79.4*,2.3,-1.4,·
O=C(Nc1ncccc1O)c1cccc(S(=O)(=O)N2CCc3ccccc32)c1,0.882,69.2*,1.5,-1.9,·
COc1ccc(/C=C2\SC(=S)NC2=O)cc1OS(=O)(=O)c1ccc(NC(C)=O)cc1,-2.83,-2.8,4.0,0.6,-12.3
Cc1cccc(NC2=C(NC(=O)c3ccccc3)C(=O)c3ccccc3C2=O)c1,-0.166,33.1,3.6,-2.3,-13.9
COC(=O)c1sc2ccccc2c1-n1cccc1C(=O)C(=O)Nc1ccc(OC)cc1,1.12,-0.5,21.9*,·,-10.3
Clc1ccc(OCCn2c(-c3ccco3)nc3ccccc32)cc1,-0.0588,83.0*,0.8,-5.8,-23.5
Cc1ccc(C)c(N2CCN(C(=O)C3CCCCN3S(=O)(=O)c3ccc(F)cc3)CC2)c1 (stereo unspecified),·,64.3*,1.4,5.4,·
Cn1c(O)c(/C=C2\C=Nc3ccccc32)sc1=Nc1ccc(C(=O)O)cc1,-1.74,·,·,0.9,-3.4
COc1ccc(-c2c(C#N)c(N)nc3c2CCc2ccccc2-3)cc1OC,·,25.6,34.1*,·,5.3
CCc1ccc(-c2nc(CN3CCC(C(=O)NCCN(CC)c4ccccc4)CC3)c(C)o2)cc1,1.05,71.1*,93.2,-2.8,-1.1
O=C(c1cccs1)N1N=C(c2ccc(O)cc2)CC1c1ccccc1 (stereo unspecified),-2.38,14.4,2.6,-3.4,·
CCC(=O)N1COC[C@@H]1Cc1ccccc1,·,-6.0,5.0,·,-18.6
O=C1NC2(CCCCCC2)N=C1c1ccc(Br)cc1,0.257,3.4,4.4,1.1,-7.4
CN(C)/N=C/C=C1\CCC/C(=C\c2ccc(F)c(F)c2)C1=O,·,9.8,4.6,3.1,16.5
Cc1cccc(N2CCN(C(=O)c3ccc4c(c3)OCCO4)CC2C)c1 (stereo unspecified),-0.155,-7.6,13.0*,10.0,-0.7
COc1ccc(S(=O)(=O)Nc2ccc(N3CCOCC3)nc2)cc1,0.685,-13.0,2.3,-2.8,·
CN(Cc1ccccc1)C(=O)c1[nH]cnc1C(=O)Nc1nccs1,·,·,·,·,8.2
CC1CN(c2nc3ccccc3nc2C(C#N)C(=O)OC2CCCCC2)CC(C)O1 (stereo unspecified),-0.265,59.6*,2.0,·,5.8
SMILES,Cl transport mod,WT yeast gro inh,MT stabilizer,bCat nuc transl,Pf gametocyte
CC1CCCCN1Cc1nc2c(c(=O)n(C)c(=O)n2C)n1Cc1cccc2ccccc12 (stereo unspecified),·,14.3,·,·,·
COc1ccc(Nc2oc(-c3ccc(Cl)cc3)nc2C#N)cc1,0.124,14.4,39.4*,63.3*,·
Cc1ccc(NC(=O)c2cc(N3C(=O)C=CC3=O)ccc2N2CCOCC2)cc1Cl,-0.262,65.8*,4.1,·,2.1
Cc1ccc(CSCc2nc3ccccc3[nH]2)cc1,-0.25,67.5*,2.9,-4.0,-45.7
COc1ccc2oc(=O)c(-c3nnc(NCc4ccco4)s3)cc2c1,-0.655,-4.2,46.1*,5.5,-7.1
CCOC(=O)C1(CC2CCCCO2)CCN(Cc2cn[nH]c2-c2cccc(F)c2)CC1 (stereo unspecified),0.567,-0.1,1.0,-2.2,15.3
c1csc(-c2nc3c4ccccc4c4ccccc4c3[nH]2)c1,0.118,79.6*,1.7,·,·
CC(=O)Nc1ccc(NC(=O)CSc2nnc(-c3ccccc3)n2Cc2ccc3c(c2)OCO3)cc1,-1.13,65.6*,2.9,0.3,·
CC1(C)CC(=O)C2=C(C1)Nc1ccccc1NC2c1ccc([N+](=O)[O-])cc1 (stereo unspecified),·,·,·,·,-25.6
CCOC(=O)c1cnc(-n2nc(C)cc2C)nc1NC1CCCCC1,·,82.3*,3.5,7.9,·
CC1CCc2nc(NC(=O)CN3CCN(c4ccc(F)cc4)CC3)sc2C1 (stereo unspecified),-0.771,67.1*,0.6,·,-30.1
CC1=C(C#N)C(=O)N(C)C(C)(C)C1,2.82*,-3.0,1.8,1.0,·
COc1ccc2[nH]c(=O)c(CN(C)C(=O)c3cccs3)cc2c1,0.0486,·,·,1.5,-20.5
CCCN1C/C(=C/c2ccc3c(c2)OCO3)C(=O)/C(=C/c2ccc3c(c2)OCO3)C1,-0.588,2.6,3.5,0.8,-7.5
CC1CCc2sc(C(=O)OCC(=O)NCc3ccc(F)cc3)cc2C1 (stereo unspecified),0.379,5.7,7.6,119.1*,-6.3
CCn1c2c(c(=N)c3c1CCC3)CCC2,0.759,1.9,4.7,-1.0,20.9
CCCCSc1nnc(CNC(=O)C23CC4CC(CC(C4)C2)C3)n1Cc1ccccc1,-0.666,58.5*,2.5,-0.7,·
COc1cc(Cl)c(C)cc1NC(C)C(=O)Nc1cc(C(F)(F)F)ccc1N1CCOCC1 (stereo unspecified),-0.191,65.4*,1.7,-0.8,·
COc1cc(S(=O)(=O)N2CCN=C2c2ccccc2)ccc1F,-0.38,-5.2,44.3*,·,2.1
FC(F)(F)c1ccc(CSc2nccn2-c2ccccc2)cc1,0.00172,62.9*,3.6,·,-8.5
CCOc1ccc(-n2cc(-c3ccccc3)c3c(=O)[nH]cnc32)cc1,1.08,29.4,3.5,-1.9,·
COc1ccc(CN2CCN(c3ccccc3OC)CC2)c(OC)c1,·,·,·,·,1.9
Cc1ccccc1-n1c(=S)[nH]c2nc3c(cc2c1=O)COC(C)(C)C3,-1.04,·,·,1.8,-4.8
Cc1cc(C)c2nc(Cl)c(CN(Cc3ccco3)C(=O)Nc3ccccc3C)cc2c1,·,49.0,21.4*,-1.0,-4.6
C/C(=N\Nc1cccc(Cl)c1)c1ccc(-n2ccnc2)cc1,0.67,66.1*,3.2,-3.6,7.0
O=C(Nc1ccc(Oc2cccnc2)cc1)c1ccccc1F,-3.62,18.1,2.2,1.4,9.3
CCCCNC(=S)N1CCn2cccc2C1c1ccccc1 (stereo unspecified),0.899,33.4,2.3,0.2,-10.8
Cc1cccc(OCC(=O)Nc2ccccc2N2CCCCC2)c1,·,28.6,3.5,0.4,2.5
